Laboratory results reported in ChEMBL document CHEMBL3526067, “Metabolism of bis(4-fluorobenzyl)trisulfide and its formation of hemoglobin adduct in rat erythrocytes” (Drug Metab Dispos, 2013).

What was measured:
[1] = Drug level in Sprague-Dawley rat RBC treated with BFBTS by HPLC analysis; type: ADME, cell-based; settings: erythrocyte
In short: (§1)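 Male Sprague-Dawley rat RBCs (200–220 g rats), washed three times with PBS pH 7.4 and resuspended in PBS, incubated separately with each metabolite. Metabolites confirmed against authentic standards.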

Blood [2] = test: Drug level in Sprague-Dawley rat whole blood treated with BFBTS at 50 uM after 15 mins by HPLC analysis; type: ADME, tissue-based; settings: 0.25 h
[3] = Drug metabolism in Sprague-Dawley rat RBC assessed as p-FBA metabolite formation by HPLC analysis; type: ADME, cell-based; settings: erythrocyte
In short: (§2)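 BFBTS (final 50 μM) incubated at 37°C with rat RBCs diluted with an equal volume of PBS, for 5, 10, 15, 30, 45 and 60 min. For M2 (p-FBM) and M3 (p-FBA), two volumes of acetonitrile added before HPLC. BFBTS and M1 were extracted by a cited method.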

[4] = Drug level in phosphate buffered saline treated with BFBTS at 5 uM by HPLC analysis in presence of GSH; type: physicochemical; settings: buffer
[5] = Drug metabolism in phosphate buffered saline treated with BFBTS at 5 uM by HPLC analysis in presence of N-acetyl cysteine; type: physicochemical; settings: buffer
[6] = Drug metabolism in phosphate buffered saline treated with BFBTS at 5 uM by HPLC analysis in presence of cysteine; type: physicochemical; settings: buffer
[7] = Drug metabolism in phosphate buffered saline treated with BFBTS at 5 uM by HPLC analysis in presence of coenzyme A; type: physicochemical; settings: buffer
[8] = Drug level in Sprague-Dawley rat RBC treated with p-FBA by HPLC analysis; type: ADME, cell-based; settings: erythrocyte
[9] = Drug metabolism in Sprague-Dawley rat RBC assessed as BFBDS metabolite formation by HPLC analysis; type: ADME, cell-based; settings: erythrocyte; in short: as §2
[10] = Drug level in Sprague-Dawley rat RBC treated with BFBDS by HPLC analysis; type: ADME, cell-based; settings: erythrocyte; in short: as §1
Blood [11] = test: Retention time in Sprague-Dawley rat whole blood treated with 50 uM Bis(4-fluorobenzyl)trisulfide after 15 mins by HPLC analysis; type: ADME, tissue-based; settings: 0.25 h
[12] = Drug metabolism in Sprague-Dawley rat RBC assessed as BFBTS formation by HPLC analysis; type: ADME, cell-based; settings: erythrocyte; in short: as §2
Blood [13] = test: Drug level in Sprague-Dawley rat whole blood treated with BFBTS by HPLC analysis; type: ADME, tissue-based
Blood [14] = test: Drug level in Sprague-Dawley rat whole blood treated with BFBTS at 50 uM by GC/MS analysis; type: ADME, tissue-based
[15] = Drug metabolism in phosphate buffered saline assessed as BFBDS metabolite formation at 5 uM by HPLC analysis in presence of N-acetyl cysteine; type: physicochemical; settings: buffer
Blood [16] = test: Drug metabolism in Sprague-Dawley rat whole blood assessed as BFBDS metabolite formation at 50 uM by GC/MS analysis; type: ADME, tissue-based
[17] = Stability of compound in phosphate buffered saline at 5 uM after 30 mins by HPLC analysis in presence of coenzyme A; type: physicochemical; settings: buffer, 0.5 h
[18] = Drug metabolism in phosphate buffered saline assessed as BFBDS metabolite formation at 5 uM by HPLC analysis in presence of cysteine; type: physicochemical; settings: buffer
Blood [19] = test: Drug metabolism in Sprague-Dawley rat whole blood assessed as p-FBM metabolite formation by HPLC analysis; type: ADME, tissue-based
[20] = Half life in Sprague-Dawley rat diluted RBC at 25 uM by HPLC analysis; type: ADME, cell-based, Erythrocyte; settings: diluted red blood cells (RBC)
In short: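 BFBTS incubated with diluted rat RBCs (10^8/ml) for 1.5, 3, 5, 10 and 15 min. After extraction, BFBTS measured by HPLC. Half-life from nonlinear regression of concentration-time data; n = 3, means with SD.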

[21] = Drug metabolism in Sprague-Dawley rat RBC assessed as p-FBM metabolite formation by HPLC analysis; type: ADME, cell-based; settings: erythrocyte; in short: as §2
[22] = Drug recovery in Sprague-Dawley rat plasma at 64 uM after 2 hrs by HPLC analysis; type: ADME, cell-free; settings: read-out: Drug recovery
In short: (§3)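 Recovery test: BFBTS 64 μM incubated for 2 h with rat whole blood, plasma (3,000 g, 10 min) or PBS-washed RBCs. Liquid-liquid extraction, then HPLC; recovery compared across the three matrices.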

[23] = Stability in Sprague-Dawley rat RBC at 5 uM incubated for 1 hr after 5 mM thiol residue blocking agent iodoacetamide challenge by HPLC analysis; type: ADME, cell-based; settings: erythrocyte
[24] = Stability of compound in phosphate buffered saline at 5 uM after 30 mins by HPLC analysis in presence of cysteine; type: physicochemical; settings: buffer, 0.5 h
[25] = Drug metabolism in phosphate buffered saline assessed as BFBDS metabolite formation at 5 uM by HPLC analysis in presence of GSH; type: physicochemical; settings: buffer
[26] = Half life in Sprague-Dawley rat diluted RBC at 1 uM by HPLC analysis; type: ADME, cell-based, Erythrocyte; settings: diluted red blood cells (RBC)
[27] = Drug metabolism in phosphate buffered saline assessed as p-FBM metabolite formation at 5 uM by HPLC analysis in presence of coenzyme A; type: physicochemical; settings: buffer
[28] = Drug recovery in Sprague-Dawley rat RBC at 64 uM after 2 hrs by HPLC analysis; type: ADME, cell-based; settings: erythrocyte; in short: as §3
[29] = Drug recovery in Sprague-Dawley rat whole blood at 64 uM after 2 hrs by HPLC analysis; type: ADME, tissue-based; settings: read-out: Drug recovery; in short: as §3
[30] = Drug metabolism in Sprague-Dawley rat RBC assessed as rapid p-FBM metabolite formation at 50 uM by HPLC analysis; type: ADME, cell-based; settings: erythrocyte; in short: as §2
Blood [31] = test: Drug metabolism in Sprague-Dawley rat whole blood assessed as p-FBA metabolite formation at 50 uM by UPLC-MS/MS analysis; type: ADME, tissue-based
In short: (§4)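 p-FBA in rat whole blood incubated with BFBTS, measured by UPLC-MS. 0.1% formic acid/acetonitrile gradient at 0.2 ml/min, column 25°C. Capillary 3.30 kV, cone 31 V, source 150°C, desolvation 350°C.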

Blood [32] = test: Drug metabolism in Sprague-Dawley rat whole blood assessed as p-FBM metabolite formation at 50 uM by GC/MS analysis; type: ADME, tissue-based
Blood [33] = test: Drug metabolism in Sprague-Dawley rat whole blood assessed as BFBDS metabolite formation by HPLC analysis; type: ADME, tissue-based
[34] = Drug metabolism in phosphate buffered saline assessed as p-FBM metabolite formation at 5 uM by HPLC analysis in presence of cysteine; type: physicochemical; settings: buffer
[35] = Stability of compound in phosphate buffered saline at 5 uM after 30 mins by HPLC analysis in presence of GSH; type: physicochemical; settings: buffer, 0.5 h
[36] = Drug metabolism in Sprague-Dawley rat RBC assessed as p-FBA metabolite formation at slow rate at 50 uM by HPLC analysis; type: ADME, cell-based; settings: erythrocyte; in short: as §2
Blood [37] = test: Drug metabolism in Sprague-Dawley rat whole blood assessed as p-FBA metabolite formation by HPLC analysis; type: ADME, tissue-based
[38] = Drug level in Sprague-Dawley rat RBC treated with p-FBM by HPLC analysis; type: ADME, cell-based; settings: erythrocyte; in short: as §1
[39] = Stability of compound in phosphate buffered saline at 5 uM after 30 mins by HPLC analysis in presence of N-acetyl cysteine; type: physicochemical; settings: buffer, 0.5 h
[40] = Drug metabolism in phosphate buffered saline assessed as p-FBM metabolite formation at 5 uM by HPLC analysis in presence of GSH; type: physicochemical; settings: buffer
Blood [41] = test: Drug level in Sprague-Dawley rat whole blood treated with BFBTS at 50 uM by UPLC-MS/MS analysis; type: ADME, tissue-based; in short: as §4
[42] = Drug level in phosphate buffered saline treated with BFBTS at 5 uM at pH 7.4 after 30 mins by LC-MS analysis in presence of GSH; type: physicochemical; settings: buffer, pH 7.4, 0.5 h
In short: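 BFBTS 5 μM incubated with GSH 0.5 mM in PBS pH 7.4 for 30 min. Two volumes of acetonitrile added, then HPLC and LC-MS to identify reaction products.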

With `Fc1ccc(CS)cc1` the Drug metabolism [1] was “metabolite_detected”, the Drug metabolism (Blood [2]) was “metabolite_detected” and the Drug metabolism [3] was “metabolite_detected”. For the same molecule, the Drug metabolism [4] was “metabolite_detected”, the Drug metabolism [5] was “metabolite_detected” and the Drug metabolism [6] was “metabolite_detected”. For the same molecule, the Drug metabolism [7] was “metabolite_detected”, the Drug metabolism [8] was “metabolite_not_detected” and the Drug metabolism [9] was “metabolite_detected”. The Drug metabolism [10] was “metabolite_detected”, the Retention_time (Blood [11]) was 24.66 min and the Drug metabolism [12] was “metabolite_not_detected”. The Drug metabolism (Blood [13]) was “metabolite_detected” and the Drug metabolism (Blood [14]) was “metabolite_detected”.
In the case of `Fc1ccc(CSSSCc2ccc(F)cc2)cc1`, the Drug metabolism [15] is reported as “metabolite_detected”, the Drug metabolism (Blood [16]) is reported as “metabolite_detected” and the Stability [17] is reported as “Unstable”. For the same molecule, the Drug metabolism [18] was “metabolite_detected”, the Drug metabolism (Blood [19]) was “metabolite_detected” and the half-life at 25 µM [20] was 0.4 min. For the same molecule, the Drug metabolism [21] was “metabolite_detected”, the remaining at 2 h, 64 µM [22] was 13% and the Stability [23] was “Stable”. For the same molecule, the Stability [24] was “Unstable”, the Drug metabolism [3] was “metabolite_detected” and the Drug metabolism [25] was “metabolite_detected”. For the same molecule, the half-life at 1 µM [26] was less than 0.5 min, the Drug metabolism [27] was “metabolite_detected” and the Drug recovery [28] was “Not Active”. The remaining at 2 h, 64 µM [29] was 2.54%, the Drug metabolism [30] was “metabolite_detected” and the Drug metabolism (Blood [31]) was “metabolite_detected”. The Drug metabolism (Blood [32]) was “metabolite_detected”, the Drug metabolism (Blood [33]) was “metabolite_detected” and the Drug metabolism [34] was “metabolite_detected”. The Stability [35] was “Unstable”, the Drug metabolism [8] was “metabolite_not_detected” and the Drug metabolism [9] was “metabolite_detected”. For the same molecule, the Drug metabolism [10] was “metabolite_not_detected”, the Drug metabolism [36] was “metabolite_detected” and the Drug metabolism (Blood [37]) was “metabolite_detected”. For the same molecule, the Drug metabolism [38] was “metabolite_not_detected”, the Stability [39] was “Unstable” and the Drug metabolism [40] was “metabolite_detected”.
For `O=C(O)c1ccc(F)cc1`, the Drug metabolism [1] was “metabolite_detected”, the Drug metabolism (Blood [2]) was “metabolite_detected” and the Drug metabolism [21] was “metabolite_not_detected”. The Drug metabolism (Blood [41]) was “metabolite_detected”, the Drug metabolism [9] was “metabolite_not_detected” and the Drug metabolism [10] was “metabolite_detected”. For the same molecule, the Retention_time (Blood [11]) was 8.15 min, the Drug metabolism [12] was “metabolite_not_detected” and the Drug metabolism (Blood [13]) was “metabolite_detected”. The Drug metabolism [38] was “metabolite_detected”.
With `Fc1ccc(CSSCc2ccc(F)cc2)cc1` the Drug metabolism [1] was “metabolite_detected”, the Drug metabolism (Blood [2]) was “metabolite_detected” and the Drug metabolism [21] was “metabolite_detected”. For the same molecule, the Drug metabolism [3] was “metabolite_detected”, the Drug metabolism [4] was “metabolite_detected” and the Drug metabolism [5] was “metabolite_detected”. For the same molecule, the Drug metabolism [6] was “metabolite_detected”, the Drug metabolism [7] was “metabolite_detected” and the Drug metabolism [8] was “metabolite_not_detected”. For the same molecule, the Retention_time (Blood [11]) was 38.89 min, the Drug metabolism [12] was “metabolite_not_detected” and the Drug metabolism (Blood [13]) was “metabolite_detected”. The Drug metabolism [38] was “metabolite_detected” and the Drug metabolism (Blood [14]) was “metabolite_detected”.
With `N[C@@H](CCC(=O)N[C@@H](CSSCc1ccc(F)cc1)C(=O)NCC(=O)O)C(=O)O` the Drug uptake [42] was “metabolite_detected”.
